6 compounds from ChEMBL document CHEMBL2331083, “Magnolia Extract, Magnolol, and Metabolites: Activation of Cannabinoid CB2 Receptors and Blockade of the Related GPR55” (ACS Med Chem Lett, 2013) can be followed below.

Activity calls are given as the source filed them. The rule behind the calls is not given here.

As usually defined, the inhibition is how much of the control response was suppressed. The term EC50 denotes the concentration at which the effect is half-maximal. For orientation: Ki means the equilibrium dissociation constant of an inhibitor or competing ligand from its target. The term Kb denotes the affinity of an antagonist, worked out from how it opposes an agonist.

T2 sequence (P34972 whole entry): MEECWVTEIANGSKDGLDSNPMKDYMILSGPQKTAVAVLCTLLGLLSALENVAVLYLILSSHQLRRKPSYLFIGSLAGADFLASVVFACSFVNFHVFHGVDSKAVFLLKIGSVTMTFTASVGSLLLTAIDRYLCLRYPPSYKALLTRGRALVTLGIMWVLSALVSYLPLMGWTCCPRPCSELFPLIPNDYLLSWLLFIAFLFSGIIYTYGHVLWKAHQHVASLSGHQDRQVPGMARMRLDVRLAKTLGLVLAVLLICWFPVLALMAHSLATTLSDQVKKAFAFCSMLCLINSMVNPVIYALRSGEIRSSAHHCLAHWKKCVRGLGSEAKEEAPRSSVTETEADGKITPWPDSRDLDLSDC

The target of the first test is T1, Monoglyceride lipase (Rattus norvegicus) (UniProt Q8R431).
T1 sequence (whole entry): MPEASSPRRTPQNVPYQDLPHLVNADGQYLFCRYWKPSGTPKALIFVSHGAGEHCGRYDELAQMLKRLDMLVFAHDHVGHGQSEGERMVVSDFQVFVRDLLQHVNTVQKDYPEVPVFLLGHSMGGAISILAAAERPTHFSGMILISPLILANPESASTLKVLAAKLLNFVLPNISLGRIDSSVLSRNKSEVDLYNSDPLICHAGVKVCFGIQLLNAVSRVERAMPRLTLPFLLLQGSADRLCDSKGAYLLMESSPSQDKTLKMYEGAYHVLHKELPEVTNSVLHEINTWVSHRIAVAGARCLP
The test can be described thus: Inhibition of MAGL in rat brain microsome using pyrenylbutanamide as substrate after 60 mins by HPLC analysis. Format: microsomes.
Conditions: not given
A digest of the protocol: (§1)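 Rat brain preparations were used as the FAAH or MAGL enzyme source. Compounds were tested at 10 μM and the extract at 50 μg/mL, read as percent inhibition.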
Consider `C/C=C/c1ccc(O)c(-c2cc(/C=C/C)ccc2O)c1`, for which the inhibition entry is “inactive”.
In the case of `CCCc1ccc(O)c(-c2cc(CCC)ccc2O)c1`, the inhibition entry is “inactive”.
As for `C=CCc1ccc(O)c(-c2cc(CC(O)CO)ccc2O)c1` (racemic), the inhibition result was “inactive”.
Turning to `C=CCc1ccc(O)c(-c2ccc(O)c(CC=C)c2)c1` [HONOKIOL], the inhibition result is “inactive”.
Still for that read-out and setting: then `C=CCc1ccc(O)c(-c2cc(CC=C)ccc2O)c1` [MAGNOLOL], with “inactive”.

A further test addresses T2, Cannabinoid receptor 2 (Homo sapiens, UniProt P34972). Description: Agonist activity at recombinant human CB2 receptor expressed in CHO cells assessed as inhibition of forskolin-induced cAMP accumulation after 5 mins by cAMP-competition binding assay. Format: functional, cell-based.
Conditions: not given
As to `C/C=C/c1ccc(O)c(-c2cc(/C=C/C)ccc2O)c1`, the EC50 came to 8.73 µM.

A further test concerns the target T2, Cannabinoid receptor 2. Description: Agonist activity at recombinant human CB2 receptor expressed in CHO cells assessed as inhibition of forskolin-induced cAMP accumulation at 100 uM after 5 mins by cAMP-competition binding assay relative to CP55,940. Format: functional, cell-based.
Conditions: not given
A digest of the protocol: (§2)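 Forskolin (10 μM)-stimulated cAMP accumulation in CHO cells stably expressing the human CB1 or CB2 receptor. Test agents at 100 μM. Efficacy given as a percentage of the maximal effect of the full agonist CP55,940 (1 μM), taken as 100%. At least three independent experiments, each run in duplicate.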
Regarding `C/C=C/c1ccc(O)c(-c2cc(/C=C/C)ccc2O)c1`, the Efficacy is 55%.
Still for that read-out and setting: the value for `C=CCc1ccc(O)c(-c2ccc(O)c(CC=C)c2)c1` [HONOKIOL] was 0%; that for `C=CCc1ccc(O)c(-c2cc(CC=C)ccc2O)c1` [MAGNOLOL] was 31%.

In another test the target is T3, Cannabinoid receptor 1 (Homo sapiens, UniProt P21554). The test can be described thus: biochemical. Format: cell-based, CHO.
T3 sequence (P21554 whole entry): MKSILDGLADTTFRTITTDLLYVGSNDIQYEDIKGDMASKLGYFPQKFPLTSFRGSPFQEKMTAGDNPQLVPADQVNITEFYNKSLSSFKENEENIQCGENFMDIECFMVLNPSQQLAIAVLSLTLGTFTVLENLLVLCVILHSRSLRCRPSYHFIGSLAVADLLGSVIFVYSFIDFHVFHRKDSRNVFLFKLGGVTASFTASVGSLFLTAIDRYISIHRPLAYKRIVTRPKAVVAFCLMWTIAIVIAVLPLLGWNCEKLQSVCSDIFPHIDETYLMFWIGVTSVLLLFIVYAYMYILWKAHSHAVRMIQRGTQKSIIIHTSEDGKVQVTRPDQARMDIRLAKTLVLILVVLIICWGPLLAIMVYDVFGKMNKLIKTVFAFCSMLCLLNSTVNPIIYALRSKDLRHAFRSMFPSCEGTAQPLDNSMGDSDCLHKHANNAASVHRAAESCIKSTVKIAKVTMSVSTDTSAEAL
Conditions: not given
In the case of `C/C=C/c1ccc(O)c(-c2cc(/C=C/C)ccc2O)c1`, the Ki is > 10 µM.
In turn, `CCCc1ccc(O)c(-c2cc(CCC)ccc2O)c1` returned a Ki of 2.26 µM.
Still for that read-out and setting: the value for `C=CCc1ccc(O)c(-c2cc(CC(O)CO)ccc2O)c1` (racemic) was > 10 µM; that for `C=CCc1ccc(O)c(-c2ccc(O)c(CC=C)c2)c1` [HONOKIOL] was 6.46 µM; that for `C=CCc1ccc(O)c(-c2cc(CC=C)ccc2O)c1` [MAGNOLOL] was 3.15 µM.

The target of a further test is T3, Cannabinoid receptor 1. Description: Agonist activity at recombinant human CB1 receptor expressed in CHO cells assessed as inhibition of forskolin-induced cAMP accumulation after 5 mins by cAMP-competition binding assay. Format: functional, cell-based.
Conditions: not given
(cAMP levels reflect the balance of adenylyl cyclase and phosphodiesterase activity.)
On to `C/C=C/c1ccc(O)c(-c2cc(/C=C/C)ccc2O)c1`, for which the EC50 was > 10 µM.
As for `CCCc1ccc(O)c(-c2cc(CCC)ccc2O)c1`, the concentration for a half-maximal effect (EC50) stood at 9.01 µM.
For the compound `C=CCc1ccc(O)c(-c2ccc(O)c(CC=C)c2)c1` [HONOKIOL], the concentration for a half-maximal effect (EC50) is > 10 µM.

For another test, the target named is T3, Cannabinoid receptor 1. Description: Partial agonist activity at recombinant human CB1 receptor expressed in CHO cells assessed as inhibition of forskolin-induced cAMP accumulation at 100 uM after 5 mins by cAMP-competition binding assay relative to CP55,940. Format: functional, cell-based.
Conditions: not given
Summed up: (§3)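 CHO cells recombinantly expressing human CB1 or CB2 receptor; forskolin (10 μM)-stimulated cAMP accumulation inhibited by test compound over a concentration range. Efficacy measured at 100 μM relative to the maximal effect of full agonist CP55,940 (1 μM) = 100%. EC50 from concentration-response curves; at least three independent experiments in duplicate, means ± SEM.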
Regarding `C=CCc1ccc(O)c(-c2cc(CC=C)ccc2O)c1` [MAGNOLOL], the EC50 came out at 18.3 µM.

A further test has as its target T2, Cannabinoid receptor 2.
Experiment: not given
The settings on record: CHO, 10 uM.
`CCCc1ccc(O)c(-c2cc(CCC)ccc2O)c1` came in with an Efficacy of 49%.

The target in another test is T4, Fatty-acid amide hydrolase 1 (Rattus norvegicus) (UniProt P97612).
T4 sequence (whole entry): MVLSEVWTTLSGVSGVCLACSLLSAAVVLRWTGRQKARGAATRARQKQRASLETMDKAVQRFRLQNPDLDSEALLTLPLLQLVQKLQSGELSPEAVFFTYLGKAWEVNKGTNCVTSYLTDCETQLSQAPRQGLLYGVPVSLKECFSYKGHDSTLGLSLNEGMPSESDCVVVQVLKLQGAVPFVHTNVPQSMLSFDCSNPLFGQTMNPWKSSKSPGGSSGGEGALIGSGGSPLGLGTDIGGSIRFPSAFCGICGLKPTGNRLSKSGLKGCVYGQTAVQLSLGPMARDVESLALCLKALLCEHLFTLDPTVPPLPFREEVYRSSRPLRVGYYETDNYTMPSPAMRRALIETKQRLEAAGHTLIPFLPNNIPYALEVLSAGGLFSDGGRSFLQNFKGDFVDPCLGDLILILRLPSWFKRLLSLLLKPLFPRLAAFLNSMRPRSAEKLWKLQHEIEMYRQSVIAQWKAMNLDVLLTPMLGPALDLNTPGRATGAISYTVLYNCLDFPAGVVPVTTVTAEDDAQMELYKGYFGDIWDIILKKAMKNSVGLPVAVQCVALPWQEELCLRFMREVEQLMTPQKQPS
The test can be described thus: Inhibition of FAAH in rat brain microsome using pyrenylbutanamide as substrate after 60 mins by HPLC analysis. Format: microsomes.
Conditions: not given
Summed up:
as §1
For `C/C=C/c1ccc(O)c(-c2cc(/C=C/C)ccc2O)c1`, the inhibition result is “inactive”.
Still for that read-out and setting: then `CCCc1ccc(O)c(-c2cc(CCC)ccc2O)c1`, with “inactive”; and `C=CCc1ccc(O)c(-c2cc(CC(O)CO)ccc2O)c1` (racemic), with “inactive”; and `C=CCc1ccc(O)c(-c2ccc(O)c(CC=C)c2)c1` [HONOKIOL], with “inactive”.
For the compound `C=CCc1ccc(O)c(-c2cc(CC=C)ccc2O)c1` [MAGNOLOL], the inhibition result was “inactive”.

Another test concerns the target T2, Cannabinoid receptor 2. The test can be described thus: Partial agonist activity at recombinant human CB2 receptor expressed in CHO cells assessed as inhibition of forskolin-induced cAMP accumulation at 100 uM after 5 mins by cAMP-competition binding assay relative to CP55,940. Format: functional, cell-based.
Conditions: not given
Summed up: as §3
As for `CCCc1ccc(O)c(-c2cc(CCC)ccc2O)c1`, the EC50 came out at 0.17 µM.
`C=CCc1ccc(O)c(-c2cc(CC=C)ccc2O)c1` [MAGNOLOL]: the EC50 came out at 3.28 µM.

The next test relates to CHO. Description: Ratio of EC50 for recombinant human CB1 receptor expressed in CHO cells to recombinant human CB2 receptor expressed in CHO cells assessed as inhibition of forskolin-induced cAMP accumulation.
Conditions: not given
Format: cell-based.
As for `C=CCc1ccc(O)c(-c2cc(CC=C)ccc2O)c1` [MAGNOLOL], the Ratio EC50 stood at 6.

A further test deals with T3, Cannabinoid receptor 1. Description: Agonist activity at recombinant human CB1 receptor expressed in CHO cells assessed as inhibition of forskolin-induced cAMP accumulation at 100 uM after 5 mins by cAMP-competition binding assay relative to CP55,940.
Conditions: not given
Format: functional, cell-based. A digest of the protocol:
as §2
As to `C/C=C/c1ccc(O)c(-c2cc(/C=C/C)ccc2O)c1`, the Efficacy is 134%.
`CCCc1ccc(O)c(-c2cc(CCC)ccc2O)c1`: the Efficacy came out at 124%.
For `C=CCc1ccc(O)c(-c2ccc(O)c(CC=C)c2)c1` [HONOKIOL], the Efficacy was found to be 168%.
For the compound `C=CCc1ccc(O)c(-c2cc(CC=C)ccc2O)c1` [MAGNOLOL], the Efficacy turned out to be 62%.

A further test deals with G-protein coupled receptor 55 (Homo sapiens) (UniProt Q9Y2T6). The test can be described thus: Antagonist activity at human GPR55 expressed in CHO cells assessed as inhibition of LPI-induced beta-arrestin translocation after 90 mins by luminescence assay. Format: cell-based.
G-protein coupled receptor 55 (Homo sapiens), sequence (Q9Y2T6 whole entry): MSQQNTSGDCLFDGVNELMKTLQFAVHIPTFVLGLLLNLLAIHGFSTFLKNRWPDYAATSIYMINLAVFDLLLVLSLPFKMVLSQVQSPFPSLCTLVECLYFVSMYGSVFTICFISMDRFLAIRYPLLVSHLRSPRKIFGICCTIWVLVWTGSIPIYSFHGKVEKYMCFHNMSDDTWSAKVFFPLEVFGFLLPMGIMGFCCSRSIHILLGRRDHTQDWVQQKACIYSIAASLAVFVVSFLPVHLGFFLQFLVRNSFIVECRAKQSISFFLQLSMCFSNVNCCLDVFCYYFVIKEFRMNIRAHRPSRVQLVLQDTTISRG
Conditions: not given
A digest of the protocol: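 CHO cells expressing human GPR55; β-arrestin recruitment read as luminescence by β-galactosidase enzyme fragment complementation. LPI agonist curves run with and without test compound at 10 μM, giving a parallel shift from which KB was derived; single-point inhibition tested against LPI at 1 μM (100%). Three independent experiments in duplicate, means ± SEM.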
On to `CCCc1ccc(O)c(-c2cc(CCC)ccc2O)c1`, for which the antagonist dissociation constant (Kb) is 13.3 µM.
For the compound `CCCCCCC(C)(C)c1ccc([C@@H]2C[C@H](O)CC[C@H]2CCCO)c(O)c1`, the Kb was determined as 1.89 µM.

In another test the target is T2, Cannabinoid receptor 2. Description: Displacement of [3H]CP55,940 from recombinant human CB2 receptor expressed in CHO cells after 2 hrs by liquid scintillation counting. Format: cell-based.
Conditions: not given
As to `C/C=C/c1ccc(O)c(-c2cc(/C=C/C)ccc2O)c1`, the Ki was 3.14 µM.
On the same count and under the same terms, the value for `CCCc1ccc(O)c(-c2cc(CCC)ccc2O)c1` was 0.416 µM; that for `C=CCc1ccc(O)c(-c2cc(CC(O)CO)ccc2O)c1` (racemic) was > 10 µM.
With `C=CCc1ccc(O)c(-c2ccc(O)c(CC=C)c2)c1` [HONOKIOL], the Ki was 5.61 µM.
Consider `C=CCc1ccc(O)c(-c2cc(CC=C)ccc2O)c1` [MAGNOLOL], for which the inhibition constant Ki stood at 1.44 µM.

The next test addresses G-protein coupled receptor 55 (Homo sapiens) (UniProt Q9Y2T6). The test can be described thus: Antagonist activity at human GPR55 expressed in CHO cells assessed as inhibition of LPI-induced beta-arrestin translocation at 10 uM after 90 mins by luminescence assay. Format: cell-based.
Conditions: not given
A digest of the protocol: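 Human GPR55 expressed recombinantly in CHO cells. β-Arrestin recruitment stimulated by LPI (1 μM) was read as luminescence by β-galactosidase enzyme fragment complementation. Test agents at 10 μM, extract at 50 μg/mL, with the LPI response set to 100%. KB derived from the rightward shift of the LPI concentration-response curve with antagonist present at 10 μM. Three independent experiments in duplicate.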
In the case of `C/C=C/c1ccc(O)c(-c2cc(/C=C/C)ccc2O)c1`, the inhibition came out at 0%.
For the compound `CCCc1ccc(O)c(-c2cc(CCC)ccc2O)c1`, the inhibition turned out to be 96%.
With `CCCCCCC(C)(C)c1ccc([C@@H]2C[C@H](O)CC[C@H]2CCCO)c(O)c1`, the inhibition turned out to be 92%.
On to `C=CCc1ccc(O)c(-c2cc(CC(O)CO)ccc2O)c1` (racemic), for which the inhibition is 4%.
Regarding `C=CCc1ccc(O)c(-c2ccc(O)c(CC=C)c2)c1` [HONOKIOL], the inhibition is 42%.
Take `C=CCc1ccc(O)c(-c2cc(CC=C)ccc2O)c1` [MAGNOLOL]: the inhibition stood at 0%.
